# pEC50: −log10 of the molar value. The source made the active and inactive calls. No cut-off for these calls is given here. Where a SMILES comes first, the peptide text is derived from it.
# Legend:
# [1] = system: Lipid bilayer; test: Disruption of interfacial region in DOPC/DOPE/DOPG/CH (40/30/10/20 mol%) small unilamellar vesicles at 2 to 10 uM by TMA-DPH based fluorescence anisotropy; conditions: dose 2-10 µM
# Outline: (§1)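 TMA-DPH steady-state anisotropy in SUVs (200 μM total lipid) across a range of peptide concentrations. Excitation 360 nm, emission 428 nm, 5 nm slits. Buffer 10 mM TES, 100 mM NaCl, 1 mM CaCl2, 1 mM EDTA, pH 7.4, 37 °C. Anisotropy from polarised intensities with G-factor correction; mean ± S.E. of at least three measurements.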
# [2] = system: Lipid bilayer; test: Inhibition of PEG-induced DOPC/DOPE/DOPG (60/30/10 mol%) small unilamellar vesicles assessed as content mixing at 1:100 compound: lipid concentration preincubated for 10 mins followed by PEG addition by fluorescence based analysis (reference value: 16.7 +/- 0.6 %)
# Outline: (§2)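 Content mixing by Tb3+/DPA complex fluorescence. Vesicles loaded with 8 mM TbCl3 or 80 mM DPA, external probe removed by gel filtration. Mixed 1:1 at 200 μM lipid; peptide 2 μM added 10 min before 6% (w/v) PEG, 37 °C. Normalised to co-encapsulated and detergent-treated samples.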
# [3] = system: Lipid bilayer; test: Inhibition of PEG-induced DOPC/DOPE/DOPG/CH (40/30/10/20 mol%) small unilamellar vesicle assessed as content mixing at 1:100 compound: lipid concentration preincubated for 10 mins followed by PEG addition by fluorescence based analysis (reference value: 23.0 +/- 0.9 %); outline: as §2
# [4] = system: Influenza A virus H3N2; test: Antiviral activity against Influenza A virus X-31 (H3N2) infected in MDCK cells assessed as inhibition of viral infection preincubated for 48 hrs followed by viral infection for 45 mins by MTT assay; assay type: functional, organism-based; conditions: X-31, MDCK
# Outline: (§3)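 A549 or MDCK cells seeded 1.5 × 10^4 per well, grown 24 h. Virus premixed with two-fold serial peptide dilutions in serum-free medium with trypsin (2.5 μg ml-1). Cells infected 45 min at 37 °C, washed, then kept 48 h in medium with 0.1% FBS, 0.3% BSA and trypsin. MTT 4 h, absorbance 570 nm. CPE inhibition normalised to cell and virus controls, dose-response fit for EC50; at least 3 sets.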
# [5] = system: Influenza A virus H3N2; test: Antiviral activity against Influenza A virus X-31 (H3N2) infected in human A549 cells assessed as inhibition of viral infection incubated for 48 hrs post infection by hemagglutination assay (reference value: 4 No unit); assay type: functional
# [6] = system: Lipid bilayer; test: Inhibition of PEG-induced DOPC/DOPE/DOPG/CH (50/30/10/10 mol%) small unilamellar vesicles assessed as lipid mixing at 1:100 compound: lipid concentration preincubated for 10 mins followed by PEG addition by spectrofluorometric analysis (reference value: 67.8 +/- 2.7 %)
# Outline: (§4)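 Lipid mixing followed as FRET dilution. Vesicles carrying 0.8 mol% NBD-PE and Rh-PE mixed 1:9 with probe-free vesicles at 200 μM lipid. Peptide 2 μM added 10 min before 6% (w/v) PEG at 37 °C. NBD donor intensity rise recorded over time; TX-100 defines complete mixing.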
# [7] = system: Lipid bilayer; test: Reduction of apparent rotational correlation time in DOPC/DOPE/DOPG (60/30/10 mol%) small unilamellar vesicles at 2 to 10 uM by TMA-DPH anisotropy analysis; conditions: dose 2-10 µM
# Outline: (§5)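 Apparent rotational correlation time of TMA-DPH from the Perrin equation, combining steady-state anisotropy and mean lifetime with r0 = 0.4. SUVs at 200 μM lipid with varying peptide, in TES/NaCl/CaCl2/EDTA buffer pH 7.4 at 37 °C; at least three measurements.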
# [8] = system: Lipid bilayer; test: Inhibition of PEG-induced DOPC/DOPE/DOPG/CH (40/30/10/20 mol%) (20 CH) small unilamellar vesicles fusion assessed as content mixing at 1:100 compound: lipid concentration preincubated for 10 mins followed by PEG addition by spectrofluorometric analysis; outline: as §2
# [9] = system: Lipid bilayer; test: Inhibition of PEG-induced DOPC/DOPE/DOPG/CH (50/30/10/10 mol%) small unilamellar vesicles assessed as content mixing at 1:100 compound: lipid concentration preincubated for 10 mins followed by PEG addition by fluorescence based analysis relative to control; outline: as §2
# [10] = system: Lipid bilayer; test: Disruption of interfacial region in DOPC/DOPE/DOPG (60/30/10 mol%) small unilamellar vesicles at 2 to 10 uM by TMA-DPH based fluorescence anisotropy; conditions: dose 2-10 µM; outline: as §1
# [11] = system: Lipid bilayer; test: Binding affinity to DOPC/DOPE/DOPG/CH (50/30/10/10 mol%) small unilamellar vesicles assessed as membrane organization and dynamic by measuring increase in fluorescence intensity at 1:100 compound: lipid concentration by tryptophan fluorescence based spectrofluorometric analysis
# Outline: (§6)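 Tryptophan fluorescence spectra of the peptide recorded in buffer and with SUVs. Lipid:peptide 100:1, total lipid 200 μM, in 10 mM TES, 100 mM NaCl, 1 mM CaCl2, 1 mM EDTA, pH 7.4. At least three independent measurements averaged.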
# [12] = system: Lipid bilayer; test: Reduction of apparent rotational correlation time in DOPC/DOPE/DOPG/CH (50/30/10/10 mol%) small unilamellar vesicles at 2 to 10 uM by TMA-DPH anisotropy analysis; conditions: dose 2-10 µM; outline: as §5
# [13] = system: Influenza A virus H3N2; test: Antiviral activity against Influenza A virus X-31 (H3N2) infected in human A549 cells assessed as reduction in virus-induced cytopathic effect preincubated for 48 hrs followed by viral infection for 45 mins by light microscopic analysis; assay type: functional, organism-based; conditions: time 2925.0 min
# Outline: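 A549 cells infected with virus–peptide mixtures at increasing peptide concentrations, then assessed by light microscopy for cytopathic effect 48 h after infection.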
# [14] = system: Lipid bilayer; test: Inhibition of PEG-induced DOPC/DOPE/DOPG (60/30/10 mol%) small unilamellar vesicle assessed as content leakage at 1:100 compound: lipid concentration preincubated for 10 mins followed by PEG addition by fluorescence based analysis (reference value: 11.7 +/- 0.4 %)
# Outline: (§7)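 Leakage read as loss of fluorescence from vesicles co-encapsulating 8 mM TbCl3 and 80 mM DPA, external probe removed. Lipid 200 μM; peptide 2 μM added 10 min before 6% (w/v) PEG at 37 °C. 100% leakage set with 0.1% (w/v) Triton X-100.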
# [15] = system: Lipid bilayer; test: Reduction of apparent rotational correlation time in DOPC/DOPE/DOPG/CH (40/30/10/20 mol%) small unilamellar vesicles at 2 to 10 uM by TMA-DPH anisotropy analysis; conditions: dose 2-10 µM; outline: as §5
# [16] = system: Lipid bilayer; test: Inhibition of PEG-induced DOPC/DOPE/DOPG/CH (40/30/10/20 mol%) small unilamellar vesicles assessed as content leakage at 1:100 compound: lipid concentration preincubated for 10 mins followed by PEG addition by fluorescence based analysis (reference value: 11.1 +/- 0.4 %); outline: as §7
# [17] = system: Lipid bilayer; test: Inhibition of PEG-induced DOPC/DOPE/DOPG/CH (40/30/10/20 mol%) small unilamellar vesicles assessed as content mixing at 1:100 compound: lipid concentration preincubated for 10 mins followed by PEG addition by spectrofluorometric analysis relative to control; outline: as §2
# [18] = system: Lipid bilayer; test: Inhibition of PEG-induced DOPC/DOPE/DOPG (60/30/10 mol%) small unilamellar vesicles assessed as lipid mixing at 1:100 compound: lipid concentration preincubated for 10 mins followed by PEG addition by spectrofluorometric analysis (reference value: 57.4 +/- 2.2 %); outline: as §4
# [19] = system: Lipid bilayer; test: Inhibition of PEG-induced DOPC/DOPE/DOPG/CH (40/30/10/20 mol%) small unilamellar vesicles assessed as increase in lipid mixing at 1:100 compound: lipid concentration preincubated for 10 mins followed by PEG addition by spectrofluorometric analysis relative to control; outline: as §4
# [20] = system: Lipid bilayer; test: Inhibition of PEG-induced DOPC/DOPE/DOPG/CH (50/30/10/10 mol%) small unilamellar vesicles assessed as increase in lipid mixing at 1:100 compound: lipid concentration preincubated for 10 mins followed by PEG addition by spectrofluorometric analysis relative to control; outline: as §4
# [21] = system: Influenza A virus H3N2; test: Antiviral activity against Influenza A virus X-31 (H3N2) infected in human A549 cells assessed as inhibition of viral infection preincubated for 48 hrs followed by viral infection for 45 mins by MTT assay; assay type: functional, organism-based; conditions: X-31, A549; outline: as §3
# [22] = system: Influenza A virus H3N2; test: Antiviral activity against Influenza A virus X-31 (H3N2) infected in human A549 cells assessed as reduction in viral M1 protein expression level incubated for 48 hrs post infection by Western blot analysis; assay type: functional, organism-based
# Outline: (§8)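 Cells seeded at 0.25 × 10^6 per well and co-infected with virus–peptide mixtures as in the CPE assay. Lysed in RIPA with protease inhibitor 48 h post-infection, protein by BCA. Run on 12% SDS-PAGE, transferred to PVDF, blocked in 3% milk. Probed with anti-M1 (1:1000) and HRP anti-mouse IgG (1:10 000); β-actin as loading control after stripping.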
# [23] = system: Influenza A virus H3N2; test: Antiviral activity against Influenza A virus X-31 (H3N2) infected in MDCK cells assessed as reduction in viral M1 protein expression level incubated for 48 hrs post infection by Western blot analysis; assay type: functional, organism-based; outline: as §8
# [24] = system: Lipid bilayer; test: Binding affinity to DOPC/DOPE/DOPG/CH (40/30/10/20 mol%) small unilamellar vesicles assessed as membrane organization and dynamic by measuring increase in fluorescence intensity at 1:100 compound: lipid concentration by tryptophan fluorescence based spectrofluorometric analysis; outline: as §6
# [25] = system: Lipid bilayer; test: Inhibition of PEG-induced DOPC/DOPE/DOPG/CH (50/30/10/10 mol%) small unilamellar vesicles assessed as content leakage at 1:100 compound: lipid concentration preincubated for 10 mins followed by PEG addition by fluorescence based analysis relative to control; outline: as §7
# [26] = system: Lipid bilayer; test: Disruption of interfacial region in DOPC/DOPE/DOPG/CH (50/30/10/10 mol%) small unilamellar vesicles at 2 to 10 uM by TMA-DPH based fluorescence anisotropy; conditions: dose 2-10 µM; outline: as §1
# [27] = system: Lipid bilayer; test: Inhibition of PEG-induced DOPC/DOPE/DOPG/CH (50/30/10/10 mol%) small unilamellar vesicles assessed as content leakage at 1:100 compound: lipid concentration preincubated for 10 mins followed by PEG addition by fluorescence based analysis (reference value: 13.6 +/- 0.5 %); outline: as §7
# [28] = system: Lipid bilayer; test: Inhibition of PEG-induced DOPC/DOPE/DOPG/CH (40/30/10/20 mol%) small unilamellar vesicles assessed as content leakage at 1:100 compound: lipid concentration preincubated for 10 mins followed by PEG addition by spectrofluorometric analysis; outline: as §7
# [29] = system: Lipid bilayer; test: Inhibition of interfacial polarity in DOPC/DOPE/DOPG (60/30/10 mol%) small unilamellar vesicles assessed as decrease in interfacial polarity at 2 to 10 uM by TMA-DPH fluorescence analysis; conditions: dose 2-10 µM
# Outline: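 Interfacial polarity from TMA-DPH mean fluorescence lifetime in SUVs across peptide concentrations. TCSPC with 340 nm pulsed LED excitation, Ludox for IRF, 10 000 peak counts. Multi-exponential fits with χ2 ≤ 1.2; intensity-averaged lifetime. Run at 37 °C, pH 7.4 TES buffer, 200 μM lipid.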
# [30] = system: Lipid bilayer; test: Binding affinity to DOPC/DOPE/DOPG (60/30/10 mol%) small unilamellar vesicles assessed as membrane organization and dynamic by measuring increase in fluorescence intensity at 1:100 compound: lipid concentration by tryptophan fluorescence based spectrofluorometric analysis; outline: as §6
# [31] = system: Lipid bilayer; test: Inhibition of PEG-induced DOPC/DOPE/DOPG/CH (40/30/10/20 mol%) small unilamellar vesicles assessed as lipid mixing at 1:100 compound: lipid concentration preincubated for 10 mins followed by PEG addition by spectrofluorometric analysis (reference value: 92.7 +/- 3.7 %); outline: as §4
# [32] = system: Lipid bilayer; test: Inhibition of PEG-induced DOPC/DOPE/DOPG/CH (50/30/10/10 mol%) small unilamellar vesicles assessed as content mixing at 1:100 compound: lipid concentration preincubated for 10 mins followed by PEG addition by fluorescence based analysis (reference value: 11.4 +/- 0.4 %); outline: as §2
smiles,measurement,setting,value
CC[C@H](C)[C@H](NC(=O)[C@H](CC(C)C)NC(=O)[C@H](C)NC(=O)[C@@H](NC(=O)[C@H](Cc1ccccc1)NC(=O)[C@H](CCCCN)NC(=O)[C@@H]1CCCN1C(=O)[C@H](CC(N)=O)NC(=O)[C@@H](NC(=O)[C@H](C)NC(=O)[C@H](CS)NC(=O)[C@H](Cc1ccccc1)NC(=O)CNC(=O)[C@H](CO)NC(=O)[C@H](CC(=O)O)NC(=O)[C@H](Cc1c[nH]c2ccccc12)NC(=O)[C@@H](NC(=O)[C@@H](N)[C@@H](C)O)[C@@H](C)O)C(C)C)C(C)C)C(=O)N[C@@H](CS)C(=O)N[C@@H](CC(=O)O)C(=O)N[C@@H](Cc1c[nH]c2ccccc12)C(=O)N[C@@H](CO)C(=O)NCC(=O)O (H-TTWDSGFCAVNPKFVALICDWSG-OH),Activity,[1],Active; Less Stiff In Membranes
same,inhibition,[2],9.8%
same,inhibition,[3],15.5%
same,pEC50,[4],~4.67
same,Activity,[5],0
same,inhibition,[6],72.1%
same,Activity,[7],Active
same,inhibition,[8],Active
same,inhibition,[9],30%
same,Activity,[10],Active
same,Activity,[11],Active
same,Activity,[12],Active
same,Activity,[13],Dose-dependent-effect
same,inhibition,[14],8.7%
same,Activity,[15],Active
same,inhibition,[16],14.4%
same,inhibition,[17],33%
same,inhibition,[18],69%
same,inhibition,[19],8%
same,inhibition,[20],6%
same,pEC50,[21],~4.69
same,Activity,[22],Dose-dependent-effect
same,Activity,[23],Dose-dependent-effect
same,Activity,[24],Active
same,inhibition,[25],40%
same,Activity,[26],Active
same,inhibition,[27],8.3%
same,inhibition,[28],inactive
same,inhibition,[29],Active; Partial Reduction Is Observed
same,Activity,[30],Active
same,inhibition,[31],100%
same,inhibition,[32],8.1%

# From ChEMBL document CHEMBL6182829, “Developing peptide-based fusion inhibitors as an antiviral strategy utilizing coronin 1 as a template” (RSC Med Chem, 2025)
